esBAF inh = inhibitors of esBAF chromatin remodeling in mouse ES cells | actives 2% (n = 350,000) | Bmi1-luciferase knock-in reporter, 24 h; 100% = twice the neutral-well signal | AID 602393 | reporter increase, % at 12.5 µM; in the data active = activation above about 40%; inconclusive = no clear call, values can overlap the other calls;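 also: 0% = median of the plate's neutral control wells and 100% = double that signal; a rise in the Bmi1 reporter signal indicates esBAF inhibition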
MITF act = activators of MITF-driven TRPM1 promoter activity in SK-MEL-5 cells | SK-MEL-5 TRPM1-promoter luciferase, 24 h; % of positive control, neutral wells = 0 | activation, % at 12.5 µM | actives 0.75% (n = 300,000) | AID 588334;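 active = mean activation of at least 80% with every replicate also reaching 80%; inconclusive = mean reaches 80% but some replicate falls short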;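 also: 0% = neutral control wells and 100% = parthenolide positive control wells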
XiGFP reactiv = reactivates the inactive X chromosome in mouse fibroblasts. XiGFP mouse fibroblasts, % GFP-positive cells imaging, 3 d; cells co-treated with 5-aza-dC sensitizer; scaled so ellipticine positive control = 100%. activation, % at 7.58 µM. actives 0.055% (n = 360,000). AID 743238;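 active = mean normalized replicate activation at least 10% and every replicate at or above 10%; inconclusive = only one of the two criteria met; inactive = mean below 10% and not all replicates reach 10%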;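 also: 0% = median of on-plate neutral control wells and 100% = ellipticine 6 µM median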
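Assay system – SV40-immortalized XiGFP fibroblast cells, line 68-5-11 · Buffer or medium – DMEM supplemented with 5-aza-dC as sensitizing agent · Dosing – one concentration, pinned · Benchmarks – positive control ellipticine, 6 µM final · Times – 3 days compound exposure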
Vif inh = HIV Vif inhibition; HEK293T cells, Vif self-association by quenched fluorescence, imaging, 24 h; inhibition, % at 7.49 µM; actives 0.35% (n = 340,000); AID 602346; in the data active = inhibition above about 50%, passing the limit was not always enough; inconclusive = no clear call, values can overlap the other calls; inactive = below about 31%
Wnt bcat act = activates Wnt/beta-catenin signaling in a reporter cell assay; AID 743398; actives 1.2% (n = 300,000); activation, % at 9.35 µM; activator, plate reader; in the data active = activation above about 30%, passing the limit was not always enough; inconclusive = no clear call, values can overlap the other calls;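 also: 0% = neutral control wells and 100% = positive control wells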
Starred values were filed as active, the others as inactive; ? = inconclusive; . = no result given. A selection: hits, their analogues and other compounds. The true share with any hit is near 2.6%.

SMILES | esBAF inh | MITF act | XiGFP reactiv | Vif inh | Wnt bcat act
CN(C)C(=O)C[C@@H]1CC[C@H](NC(=O)C2CCOCC2)[C@@H](CO)O1 | -4 | . | 0 | . | .
C=CCNc1nc(Nc2ccccc2F)nc(OCC)n1 | 85* | 45 | 0 | -21 | 18
C[C@H]1CN([C@@H](C)CO)C(=O)c2cc(NS(=O)(=O)c3ccc(Cl)cc3)ccc2O[C@H]1CN(C)C(=O)Nc1ccc(C(F)(F)F)cc1 | -3 | . | -1 | . | .
CCOC(=O)C1=C(CP(=O)(c2ccccc2)c2ccccc2)NC(=O)NC1c1ccc(OC)cc1 (centres undefined) | . | -10 | 1 | 1 | 84*
Cc1cccc(-c2nc(C#N)c(N3CCCCCC3)o2)c1 | 73* | 66 | . | 8 | .
COc1ccc(NC(=O)Nc2ccc(F)c(F)c2)c(OC)c1 | . | -71 | 0 | 4 | 1
COc1ccc(S(=O)(=O)N(C)C[C@@H]2Oc3ccc(NS(=O)(=O)c4cccs4)cc3CC(=O)N([C@H](C)CO)C[C@H]2C)cc1 | -2 | . | -1 | . | .
Nc1ccccc1Nc1cc(-c2ccccc2)nn1-c1cccc(Cl)c1 | . | -4 | 0 | 5 | -3
O=C(NCc1cccs1)c1cc(-c2ccccc2)on1 | 40 | 99* | . | -4 | .
O=C1c2ccccc2NC(c2ccc(-c3cccs3)o2)N1O (centres undefined) | 67* | 83* | 0 | -3 | 59*
O=Cc1c(OCc2ccccc2)ccc2ccccc12 | 100* | 64 | 0 | -1 | -8
O=C(O)c1ccc(-c2noc(-c3ccc(F)cc3)n2)cc1 | 11 | 4 | 0 | 23 | 4
COc1ccc(C(=O)Cn2nnc(-c3cccs3)n2)cc1 | 8 | . | . | -2 | 51*
COc1ccc(NC(=O)c2cc(=O)c3ccccc3o2)cn1 | 2 | 26 | . | 8 | .
CCCOc1ccc(-c2c(=O)n(OCC(=O)OCC)c3ccccc3[n+]2[O-])cc1 | 70* | . | 0 | -6 | 0
Cc1cc(NC(=O)CSc2nc3c(C)ccc(C)c3cc2C#N)no1 | 2 | 5 | 0 | 0 | 0
C[C@@H]1CCCCO[C@H](CN(C)S(C)(=O)=O)[C@@H](C)CN([C@@H](C)CO)C(=O)c2cc(NC(=O)c3ccccc3)ccc2O1 | 0 | . | 0 | . | .
N#C[C@@H]1[C@H](c2ccc(C#CC3(O)CCCC3)cc2)[C@@H](CO)N1C(=O)C1CC1 | 1 | . | 0 | . | .
CCOc1ccccc1NC(=O)CN1C(=O)C(C)SC(C)C1=O (centres undefined) | . | -10 | 0 | 1 | 39*
COc1cccc(CNC(=O)Nc2cccs2)c1 | -8 | 27 | . | -5 | .
O=C(Nc1nc2cc3c(cc2s1)OCO3)C1CCCCC1 | . | 76 | 0 | -7 | 32*
COc1cc2sc3ccc(-c4ccc(N(C)C)nc4)cc3c(=O)c2cc1OC | . | . | 0 | . | 44*
O=C(Oc1ccc(-c2cnc3ccccc3n2)cc1)c1cccc([N+](=O)[O-])c1 | . | 55 | . | -2 | .
COc1cccc(-c2nc3n(n2)CCc2ccccc2-3)c1 | 36 | . | 0 | -16 | 64*
C[C@H](CO)N1C[C@H](C)[C@@H](CN(C)S(C)(=O)=O)Oc2ccc(NC(=O)CCCN(C)C)cc2C1=O | -1 | . | 0 | . | .
SMILES | esBAF inh | MITF act | XiGFP reactiv | Vif inh | Wnt bcat act
CS(=O)(=O)N1CCc2cc(C(=O)OCC(=O)c3ccccc3)ccc21 | 51* | 8 | . | . | .
Cc1cc(NC(=O)c2ccco2)ncc1NC(=O)Cc1ccccc1 | 45* | 59 | . | -3 | .
COc1ccc(C(=O)NCC2OCCc3ccccc32)c(O)c1 (centres undefined) | 67* | 43 | . | 15 | .
COc1ccc(S(=O)(=O)Nc2ccc3c(c2)[C@@H]2C[C@H](CC(=O)NCC4CC4)O[C@@H](CO)[C@@H]2O3)cc1 | 1 | . | 0 | . | .
O=C1NC(=O)C(=Cc2ccc(Cl)cc2Cl)S1 | . | 23 | 0 | -12 | 39*
COc1cccc(OCc2cc(C(=O)NCc3ccccn3)no2)c1 | 61* | 110* | 0 | -6 | 16
CO[C@@H]1CN(C)C(=O)c2ccc(NC(=O)c3ccccc3)cc2OC[C@@H](C)N(CC2CC2)C[C@@H]1C | -2 | . | 0 | . | .
CCOC(=O)c1cccc(-c2c(-c3ccccc3)ncc3cc(OC)c(OC)cc23)c1 | 67* | 97* | 0 | 10 | -1
S=C(Nc1ccc(Cl)cc1)NC1CCCCC1 | 33 | 37 | 0 | -3 | 9
Cc1ccc(NC(=O)c2ccc(Nc3ccccc3F)nc2)cc1 | . | 41 | 0 | 6 | 38*
O=C(c1ccc2c(c1)OCO2)N1CC2(C1)[C@H](c1ccccc1)[C@H](CO)N2C(=O)C1CC1 | . | . | 0 | . | .
COc1cccc(/C=C/C(=C2\C(=O)N(c3ccccc3)N=C2C)c2ccc(Br)cc2)c1OC | -8 | . | . | -14 | 33*
COC(=O)C1=NNC(C(=O)c2ccco2)C1c1ccc(OC)cc1 (centres undefined) | -1 | -2 | 0 | 52* | 0
